Data: ChEMBL document CHEMBL2390833, “Elucidation of the pharmacophore of echinocystic acid, a new lead for blocking HCV entry” (Eur J Med Chem, 2013)

Key:
[1] = test system: Vesicular stomatitis virus; assay: Antiviral activity against Vesicular stomatitis virus assessed as blockage of VSV pseudo paricle entry to human Hep3B cells at 5 uM after 72 hrs; type: functional, Hep 3B2
[2] = test system: Vesicular stomatitis virus; assay: Antiviral activity against Vesicular stomatitis virus assessed as blockage of VSV pseudo paricle entry to human Hep3B cells at 1 uM after 72 hrs; type: functional, Hep 3B2
Hepatitis C virus [3] = assay: Antiviral activity against Hepatitis C virus assessed as blockage of HCV pseudo paricle entry to human Hep3B cells at 5 uM after 72 hrs; type: functional, Hepacivirus hominis, Hep 3B2
Hepatitis C virus [4] = assay: Antiviral activity against Hepatitis C virus assessed as blockage of HCV pseudo paricle entry to human Hep3B cells at 1 uM after 72 hrs; type: functional, Hepacivirus hominis, Hep 3B2
[5] = Hemolytic activity in rabbit RBC assessed as hemolysis after 60 mins by microtitre plate reader analysis; type: ADME, cell-based, Oryctolagus cuniculus; conditions: erythrocyte, 1 h
How it was run: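 Rabbit erythrocytes at 2% (5 × 10⁸ RBC/mL) in PBS, pH 7.4, exposed to serially diluted compounds for 60 min at 37 °C. Hemolysis was read as absorbance at 541 nm, and percentage hemolysis was calculated by the routine method.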

Compound	Activity [1] [%]	Activity [2] [%]	Activity (Hepatitis C virus [3]) [%]	Activity (Hepatitis C virus [4]) [%]	Activity [5]
CC1(C)C[C@H]2C3=CC[C@@H]4[C@@]5(C)CC[C@H](O)C(C)(C)[C@@H]5CC[C@@]4(C)[C@]3(C)C[C@@H](O)[C@@]2(C(=O)O)C[C@@H]1O	33.2	20.7	18.4	-5.7	–
CC1(C)[C@@H](O)CC[C@]2(C)[C@H]3CC=C4[C@@H]5C[C@](C)(CO)CC[C@]5(C(=O)O)[C@H](O)C[C@@]4(C)[C@]3(C)CC[C@@H]12	3.6	-2.5	36.5	16.5	Non-toxic
CC1(C)CC[C@]2(C(=O)O)[C@H](O)C[C@]3(C)C(=CC[C@@H]4[C@@]5(C)CC[C@H](O)C(C)(C)[C@@H]5C[C@H](O)[C@]43C)[C@@H]2C1	5.6	1.6	53.5	30.4	Non-toxic
CC1(C)CC[C@]2(C(=O)O)[C@H](O)C[C@]3(C)C(=CC[C@@H]4[C@@]5(C)[C@H](O)C[C@H](O)C(C)(C)[C@@H]5CC[C@]43C)[C@@H]2C1	11.8	7.9	35.2	14.3	Non-toxic
CC1(C)CC2=C3C=C[C@@H]4[C@@]5(C)CC[C@H](O)C(C)(C)[C@@H]5CC[C@@]4(C)[C@]3(C)C[C@@H](O)[C@@]23C[C@@H]1OC3=O	-10.3	-16.2	31.7	11.6	Non-toxic
CC1(C)C[C@H]2C3=CC[C@@H]4[C@@]5(C)CC[C@H](O)C(C)(C)[C@@H]5[C@H](O)C[C@@]4(C)[C@]3(C)C[C@@H](O)[C@@]23C[C@@H]1OC3=O	-24	-8.3	4.7	-1	Non-toxic
CC1(C)C[C@H]2C3=CC[C@@H]4[C@@]5(C)[C@H](O)C[C@H](O)C(C)(C)[C@@H]5CC[C@@]4(C)[C@]3(C)C[C@@H](O)[C@@]23C[C@@H]1OC3=O	19.2	1.8	72.6	28.9	Non-toxic
CC1(C)CC[C@@]2(C(=O)O)C(=C3C=C[C@@H]4[C@@]5(C)CC[C@H](O)C(C)(C)[C@@H]5C[C@H](O)[C@@]4(C)[C@]3(C)C[C@H]2O)C1	-4.4	-13.7	31.9	22.2	–
CC1(C)CC[C@]2(C(=O)O)[C@H](O)C[C@]3(C)C(=CC[C@@H]4[C@@]5(C)CCC(=O)C(C)(C)[C@@H]5CC[C@]43C)[C@@H]2C1	13.6	-2.5	41.6	7.5	Non-toxic
CC1(C)CC[C@@]2(C(=O)O)C(=C3C=C[C@@H]4[C@@]5(C)[C@H](O)C[C@H](O)C(C)(C)[C@@H]5CC[C@@]4(C)[C@]3(C)C[C@H]2O)C1	5.9	-15.8	26.3	2.3	–
CC1(C)C(=O)CC[C@]2(C)[C@H]3CC=C4[C@@H]5C[C@](C)(CO)CC[C@]5(C(=O)O)[C@H](O)C[C@@]4(C)[C@]3(C)CC[C@@H]12	10.7	-20	-3.3	3.1	–
CC1(C)C[C@H]2C3=CC[C@@H]4[C@@]5(C)CC[C@H](O)C(C)(C)[C@@H]5CC[C@@]4(C)[C@]3(C)C[C@@H](O)[C@@]23C[C@@H]1OC3=O	-12.1	-17.3	31.9	13.9	Non-toxic
CC1(C)CC[C@]2(C(=O)O)[C@H](O)C[C@]3(C)C(=CC[C@@H]4[C@@]5(C)CC[C@H](O)C(C)(C)[C@@H]5CC[C@]43C)[C@H]2C1 [ECHINOCYSTIC ACID]	-0.1	-0.1	75.5	21.3	–
